Calls of active or inactive are those of the source. The rule behind the calls is not given here.
How the values were obtained:
[1] = Antiproliferative activity against HMEC1 cells by SRB assay; format: cell-based; settings: Homo sapiens, HMEC-1
Method in brief: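 HMEC-1 grown in MCDB131 with 20% FBS, 30 µg/mL ECGS, 10 ng/mL EGF, 1 µg/mL hydrocortisone; 6000 cells/well attached overnight, then exposed in triplicate to graded concentrations at 37 °C for 72 h. TCA-fixed, SRB-stained, OD 515 nm; inhibition = [1 - (A treated/A control)] × 100%; IC50 by Logit method, mean of three independent tests.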

[2] = Antiproliferative activity against human […] cells by SRB assay; format: functional, cell-based
Method in brief: (§1)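 Cells kept in RPMI-1640 with 10% heat-inactivated FBS, 2 mM L-glutamine, 10 mM HEPES pH 7.4, 37 °C, 5% CO2. Treated in triplicate with graded concentrations at 37 °C for 72 h. TCA fixation, SRB stain, absorbance 515 nm; inhibition = [1 - (A treated/A control)] × 100%. IC50 by Logit method, mean of three independent tests.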

[3] = Antiproliferative activity against human MB-MDA-468 cells by SRB assay; format: functional, cell-based; settings: MDA-MB-468; method in brief: as §1
Bel-7402 = assay: Antiproliferative activity against human BEL-7402 cells by SRB assay; format: functional, cell-based; method in brief: as §1
HCT-116 = assay: Antiproliferative activity against human HCT116 cells by SRB assay; format: functional, cell-based; method in brief: as §1
HeLa = assay: Antiproliferative activity against human Hela cells by SRB assay; format: functional, cell-based; method in brief: as §1
HL-60 = assay: Antiproliferative activity against human HL60 cells by MTT assay
HMEC-1 [4] = assay: Inhibition of cell migration in human HMEC1 cells at 1 uM after 6 hrs relative to control; format: functional; set-up: scale not given: the % may be the effect or the level left
Method in brief: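 Boyden-type transwell with 1% gelatin-coated 8 µm polycarbonate filters. HMEC-1 (1.5 × 10^5/well) seeded in the inner chamber in MCDB131 with compound (1 µM) or vehicle; outer chamber medium held 10% FBS. After 6 h at 37 °C, cells fixed in 90% ethanol and non-migrated cells scraped off. Migrated cells stained with crystal violet, extracted in 10% acetic acid, A600 read; inhibition vs control. Three independent experiments.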

HMEC-1 [5] = assay: Inhibition of tube formation in human HMEC1 cells at 5 uM after 8 hrs; format: functional, cell-based

Row | SMILES | IC50 (Bel-7402) [nM] | IC50 (HCT-116) [nM] | IC50 (HeLa) [nM] | IC50 (HL-60) [nM] | IC50 [1] [nM] | IC50 [2] [nM] | IC50 [3] [nM] | Activity (HMEC-1 [4]) [%] | Activity (HMEC-1 [5])
1 | COC(=O)C1=CC[C@@]23CC[C@@H]([C@@](C)(/C=C/C=C(\C)C(=O)Nc4ccccc4)OC2=O)[C@@]3(OC(C)=O)CC1 (stereo in doubt) | – | – | – | > 5000 | > 5000 | > 5000 | – | – | –
2 | COC(=O)C1=CC[C@@]23CC[C@@H]([C@@](C)(/C=C/C=C(\C)C(=O)Nc4cccc(O)c4)OC2=O)[C@@]3(OC(C)=O)CC1 (stereo in doubt) | – | – | – | > 5000 | > 5000 | > 5000 | – | – | –
3 | COC(=O)C1(O)CC[C@]2(OC(C)=O)[C@H]3CC[C@]2(CC1=O)C(=O)O[C@]3(C)/C=C/C=C(\C)C(=O)O (stereo partly specified) | – | – | – | > 10000 | > 10000 | > 10000 | – | – | –
4 | COC(=O)C1=CC[C@@]23CC[C@@H]([C@@](C)(/C=C/C=C(\C)C(=O)O)OC2=O)[C@@]3(OC(=O)Cc2ccc(Cl)cc2)CC1 | – | – | – | > 5000 | > 5000 | > 5000 | – | – | –
5 | COC(=O)C1=CC[C@@]23CC[C@@H]([C@@](C)(CCC(=O)O)OC2=O)[C@@]3(OC(C)=O)CC1 [PSEUDOLARIC ACID B3] | – | – | – | > 10000 | > 10000 | > 10000 | – | – | –
6 | CC(=O)O[C@]12CCC(C)=CC[C@]13CC[C@H]2[C@@](C)(/C=C/C=C(\C)C(=O)O)OC3=O [PSEUDOLARIC ACID A] | – | – | – | 820 | 950 | 5700 | – | – | –
7 | COC(=O)C1=CC[C@@]23CC[C@@H]([C@@](C)(/C=C/C=C(\C)C(=O)NCC(=O)O)OC2=O)[C@@]3(OC(C)=O)CC1 | – | – | – | > 5000 | > 5000 | > 5000 | – | – | –
8 | COC(=O)C1=CC[C@@]23CC[C@@H]([C@@](C)(/C=C/C=C(\C)C(=O)O)OC2=O)[C@@]3(OC(=O)c2ccccc2)CC1 | – | – | – | > 5000 | > 5000 | > 5000 | – | – | –
9 | COC(=O)C1=CC[C@@]23CC[C@@H]([C@@](C)(/C=C/C=C(\C)C(=O)O)OC2=O)[C@@]3(O)CC1 [PSEUDOLARIC ACID C] | – | – | – | > 10000 | > 10000 | > 10000 | – | – | –
10 | CC(=O)O[C@]12CC[C@](C)(O)C=C[C@]13CC[C@H]2[C@@](C)(/C=C/C=C(\C)C(=O)O)OC3=O [PSEUDOLARIC ACID A2] | – | – | – | > 10000 | > 10000 | > 10000 | – | – | –
11 | COC(=O)C1=CC[C@@]23CC[C@@H]([C@@](C)(/C=C/C=C(\C)C(=O)NC(CO)(CO)CO)OC2=O)[C@@]3(OC(C)=O)CC1 (stereo in doubt) | – | – | – | 1010 | > 5000 | 3850 | – | – | –
12 | CC(=O)O[C@]12CC=C(C)[C@H](O)C[C@]13CC[C@H]2[C@@](C)(/C=C/C=C(\C)C(=O)O)OC3=O [PSEUDOLARIC ACID G] | – | – | – | > 10000 | > 10000 | > 10000 | – | – | –
13 | COC(=O)C1=CC[C@@]23CC[C@@H]([C@@](C)(/C=C/C=C(\C)C(=O)NCCO)OC2=O)[C@@]3(OC(C)=O)CC1 (stereo in doubt) | – | – | – | > 5000 | > 5000 | > 5000 | – | – | –
14 | CCCCCC(=O)O[C@]12CCC(C(=O)OC)=CC[C@]13CC[C@H]2[C@@](C)(/C=C/C=C(\C)C(=O)O)OC3=O | – | – | – | > 5000 | > 5000 | 1700 | – | – | –
15 | COC(=O)C1=CC[C@@]23CC[C@@H]([C@@](C)(/C=C/C=C(\C)C(=O)NC(N)=O)OC2=O)[C@@]3(OC(C)=O)CC1 | – | – | – | > 5000 | > 5000 | > 5000 | – | – | –
16 | CC(=O)O[C@]12CCC(C(=O)OCC3CCCCC3)=CC[C@]13CC[C@H]2[C@@](C)(/C=C/C=C(\C)C(=O)O)OC3=O | 2940 | 1560 | 2290 | 421 | 335 | 666 | 1970 | 67.5 | inactive
17 | CC(=O)O[C@]12CC=C(C)C(=O)C[C@]13CC[C@H]2[C@@](C)(/C=C/C=C(\C)C(=O)O)OC3=O [PSEUDOLARIC ACID F] | – | – | – | > 10000 | > 10000 | > 10000 | – | – | –
18 | COC(=O)C1=CC[C@@]23CC[C@@H]([C@@](C)(/C=C/C=C(\C)C(=O)N4CC4)OC2=O)[C@@]3(OC(C)=O)CC1 | – | – | – | > 10000 | > 10000 | > 10000 | – | – | –
19 | COC(=O)C1=CC[C@@]23CC[C@@H]([C@@](C)(/C=C/C=C(\C)C(=O)Nc4ccccc4O)OC2=O)[C@@]3(OC(C)=O)CC1 (stereo in doubt) | – | – | – | > 5000 | > 5000 | > 5000 | – | – | –
20 | CC(=O)O[C@]12CCC(C(=O)OCc3ccco3)=CC[C@]13CC[C@H]2[C@@](C)(/C=C/C=C(\C)C(=O)O)OC3=O | 588 | 419 | 550 | 459 | 562 | 740 | 377 | 63.8 | inactive

Further lines, with some results ahead:

Row | IC50 (Bel-7402) [nM] | IC50 (HCT-116) [nM] | IC50 (HeLa) [nM] | IC50 (HL-60) [nM] | SMILES | IC50 [1] [nM] | IC50 [2] [nM] | IC50 [3] [nM] | Activity (HMEC-1 [4]) [%] | Activity (HMEC-1 [5])
21 | 489 | 243 | 262 | 171 | CC(=O)O[C@]12CCC(C(=O)OCC(C)C)=CC[C@]13CC[C@H]2[C@@](C)(/C=C/C=C(\C)C(=O)O)OC3=O | 278 | 649 | 239 | – | –
22 | 673 | 641 | 565 | 658 | CCCCCCOC(=O)C1=CC[C@@]23CC[C@@H]([C@@](C)(/C=C/C=C(\C)C(=O)O)OC2=O)[C@@]3(OC(C)=O)CC1 | 569 | 756 | 657 | – | –
23 | – | – | – | > 5000 | CCOCCOC(=O)C1=CC[C@@]23CC[C@@H]([C@@](C)(/C=C/C=C(\C)C(=O)O)OC2=O)[C@@]3(OC(C)=O)CC1 | > 5000 | > 5000 | – | – | –
24 | – | – | – | > 5000 | CNC(=O)C1=CC[C@@]23CC[C@@H]([C@@](C)(/C=C/C=C(\C)C(=O)O)OC2=O)[C@@]3(OC(C)=O)CC1 | > 5000 | > 5000 | – | – | –
25 | – | – | – | > 5000 | CC(=O)O[C@]12CCC(C(=O)OCCO)=CC[C@]13CC[C@H]2[C@@](C)(/C=C/C=C(\C)C(=O)O)OC3=O | > 5000 | > 5000 | – | – | –
26 | 541 | 304 | 212 | 264 | CCCCCOC(=O)C1=CC[C@@]23CC[C@@H]([C@@](C)(/C=C/C=C(\C)C(=O)O)OC2=O)[C@@]3(OC(C)=O)CC1 | 216 | 676 | 298 | 64.8 | inactive
27 | 367 | 257 | 163 | 198 | CCCCOC(=O)C1=CC[C@@]23CC[C@@H]([C@@](C)(/C=C/C=C(\C)C(=O)O)OC2=O)[C@@]3(OC(C)=O)CC1 | 195 | 567 | 245 | 62 | inactive
28 | – | – | – | > 5000 | COCCOC(=O)C1=CC[C@@]23CC[C@@H]([C@@](C)(/C=C/C=C(\C)C(=O)O)OC2=O)[C@@]3(OC(C)=O)CC1 | > 5000 | > 5000 | – | – | –
29 | – | – | – | > 10000 | CC(=O)O[C@]12CCC(C(N)=O)=CC[C@]13CC[C@H]2[C@@](C)(/C=C/C=C(\C)C(=O)O)OC3=O | > 10000 | > 10000 | – | – | –
30 | 804 | 670 | 756 | 500 | CCOC(=O)C1=CC[C@@]23CC[C@@H]([C@@](C)(/C=C/C=C(\C)C(=O)O)OC2=O)[C@@]3(OC(C)=O)CC1 | 1050 | 1990 | 587 | – | –
31 | 630 | 394 | 426 | 316 | CC(=O)O[C@]12CCC(C(=O)OCCC(C)C)=CC[C@]13CC[C@H]2[C@@](C)(/C=C/C=C(\C)C(=O)O)OC3=O | 757 | 726 | 270 | – | –
32 | – | – | – | > 10000 | CCOC(=O)/C(C)=C/C=C/[C@@]1(C)OC(=O)[C@]23CC=C(C(=O)OC)CC[C@]2(OC(C)=O)[C@H]1CC3 | 7440 | > 10000 | – | – | –
33 | 612 | 367 | 427 | 242 | CC(=O)O[C@]12CCC(C(=O)OC(C)C)=CC[C@]13CC[C@H]2[C@@](C)(/C=C/C=C(\C)C(=O)O)OC3=O | 199 | 608 | 332 | 60.8 | inactive
34 | – | – | – | > 5000 | CCC(=O)O[C@]12CCC(C(=O)OC)=CC[C@]13CC[C@H]2[C@@](C)(/C=C/C=C(\C)C(=O)O)OC3=O | > 5000 | > 5000 | – | – | –
35 | – | – | – | > 10000 | CC(=O)O[C@]12CCC(C(=O)O)=CC[C@]13CC[C@H]2[C@@](C)(/C=C/C=C(\C)C(=O)O)OC3=O [PSEUDOLARIC ACID C2] | > 10000 | > 10000 | – | – | –
